One experiment has as its target GSTP1 (GST-π) (Homo sapiens, UniProt P09211). In words: GST activity assay. Format: biochemical. To be noted: read-out: IC50 for inhibition of formation of the CDNB-GSH conjugate in the presence of GST-π; GSTP1 5 μg/mL, pH 6.8, absorption at 355 nm.
In the next experiment the target is T1, GSTA1 (GST-α) (Homo sapiens, UniProt P08263).
T1 sequence (P08263 1-222): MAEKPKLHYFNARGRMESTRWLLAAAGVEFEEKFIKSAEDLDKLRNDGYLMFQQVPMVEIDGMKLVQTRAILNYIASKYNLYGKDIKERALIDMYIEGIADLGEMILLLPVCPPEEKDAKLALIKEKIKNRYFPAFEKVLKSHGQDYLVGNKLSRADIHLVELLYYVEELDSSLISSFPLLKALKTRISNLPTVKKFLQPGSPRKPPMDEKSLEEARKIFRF
In words: GST activity assay. The following applies: read-out: IC50 for inhibition of formation of the CDNB-GSH conjugate in the presence of GST-α; GSTA1 5 μg/mL, pH 6.8, absorption at 355 nm. Format: biochemical. In a few lines:
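Recombinant human GSTA1 at 5 μg/mL in 0.1 M sodium phosphate, pH 6.8. GSH and CDNB were added from 2.5 mM and 7.5 mM stocks. Test compound was made as a 10 mM ethanol stock, then serially diluted to 10^-2–100 μM to compete with CDNB for conjugation to GSH. After 1–5 min, absorbance read at 355 nm, minus non-enzymatic conjugation. Triplicate runs; IC50 taken from dose–response curves.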

Another experiment has as its system C6 glioma tumor. In words: In vivo PET imaging of C6 glioma-bearing rat. On the set-up: species or system Sprague–Dawley rats. The following applies: dynamic PET 0-60 minutes post-injection, intravenous. In a few lines:
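Male Sprague–Dawley rats (8 weeks) stereotactically inoculated in the right hemisphere with 1.0×10^5 C6 cells. Tumours grew 2 weeks to 3–5 mm, with loci confirmed by MRI. Rats were anaesthetised with isoflurane in 200 mL/min oxygen and fitted with venous and arterial catheters. Imaged on a microPET R4 scanner; one tumour-bearing and one healthy rat were scanned.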

“And” between values parts separate entries of the source, which are not always exact repeats. Equal values may be shown once.

For `C=C(CC)C(=O)c1ccc(OCC(=O)NCCCCF)c(Cl)c1Cl` [FBuEA, fluorobutyl ethacrynic amide], the IC50 is 6.02 µM and 6 µM at GSTP1 (GST-π); 17.5 µM on GSTA1 (GST-α).
For `Cc1cn([C@H]2C[C@H]([18F])[C@@H](CO)O2)c(=O)[nH]c1=O` [[^18F]FLT, 3′-deoxy-3′-[^18F] fluorothymidine], the “Accumulation in C6 glioma tumor loci (PET)” value in the experiment on C6 glioma tumor is “tumor sites were targeted”.

The record behind these values is paper PMC4521672 (OncoTargets and therapy, 2015).
